Assay results taken from ChEMBL document CHEMBL4393701, “Appendix A. dithioloquinolinethiones as new potential multitargeted antibacterial and antifungal agents: Synthesis, biological evaluation and molecular docking studies” (2019).
Values after ≈ are worked out from the molar mass of the structure shown.

Key:
Salmonella typhimurium [1] = test: Antibacterial activity against Salmonella typhimurium ATCC 13311 after 24 hrs by iodonitrotetrazolium chloride dye based microdilution method; assay type: functional, Salmonella enterica subsp. enterica serovar Typhimurium; details: Salmonella enterica, ATCC 13311, 24 h
Summary of the method: (§1)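 Fresh overnight cultures adjusted spectrophotometrically to 1×10^5 CFU/mL, giving 1.0×10^4 CFU per well in tryptic soy broth. Compounds were dissolved in 5% DMSO and tested at 0.001-1.0 mg/ml by serial dilution; 5% DMSO was the negative control. After 24 h at 37 °C, 0.2 mg/mL INT solution was added for 30 min at 37 °C and OD read at 655 nm. MIC is the lowest concentration giving significant growth inhibition versus the positive control. Duplicates, repeated three times.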

Micrococcus flavus [2] = test: Bactericidal activity against Micrococcus flavus ATCC 10240 incubated for 24 hrs followed by re-plating on tryptic soy broth; assay type: functional; details: ATCC 10240, 24 h
Summary of the method: (§2)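 Bacteria were grown in tryptic soy broth, 1.0×10^4 CFU per well, with compounds in 5% DMSO at 0.001-1.0 mg/ml for 24 h at 37 °C. Then 10 µL was subcultured into fresh TSB. MBC is the lowest concentration showing no growth after subculture, taken as 99.5% kill of the original inoculum. Duplicates, repeated three times.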

Penicillium ochrochloron [3] = test: Fungicidal activity against Penicillium ochrochloron ATCC 9112 incubated for 72 hrs followed by sub-culturing on broth malt medium and measured after 72 hrs; assay type: functional; details: ATCC 9112, 72 h
Summary of the method: (§3)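 After 72 h exposure in malt broth, 2 µL from test wells was subcultured into wells holding 100 µL broth and incubated a further 72 h at 28 °C. MFC is the lowest concentration with no visible growth, taken as 99.5% kill of the original inoculum. Three independent experiments in duplicate.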

Penicillium cyclopium [4] = test: Antifungal activity against Penicillium verrucosum var. cyclopium food isolate after 72 hrs by microdilution technique; assay type: functional
Summary of the method: (§4)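 Spores were washed off malt agar with 0.85% saline containing 0.1% Tween 80 and adjusted to about 1.0×10^5 per well. Compounds in 5% DMSO were serially diluted (0.001-1.0 mg/ml) in malt broth with inoculum. Plates were shaken at 160 rpm for 72 h at 28 °C. MIC is the lowest concentration without visible growth under a binocular microscope. Three independent experiments in duplicate.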

Aspergillus fumigatus [5] = test: Fungicidal activity against Aspergillus fumigatus ATCC 1022 incubated for 72 hrs followed by sub-culturing on broth malt medium and measured after 72 hrs; assay type: functional; details: ATCC 1022, 72 h; summary of the method: as §3
Aspergillus ochraceus [6] = test: Antifungal activity against Aspergillus ochraceus ATCC 12066 after 72 hrs by microdilution technique; assay type: functional; details: ATCC 12066, 72 h; summary of the method: as §4
Aspergillus versicolor [7] = test: Antifungal activity against Aspergillus versicolor ATCC 11730 after 72 hrs by microdilution method; assay type: functional; details: ATCC 11730, 72 h; summary of the method: as §4
Penicillium cyclopium [8] = test: Fungicidal activity against Penicillium verrucosum var. cyclopium food isolate incubated for 72 hrs followed by sub-culturing on broth malt medium and measured after 72 hrs; assay type: functional; summary of the method: as §3
Aspergillus niger [9] = test: Antifungal activity against Aspergillus niger ATCC 6275 after 72 hrs by microdilution technique; assay type: functional; details: ATCC 6275, 72 h; summary of the method: as §4
Aspergillus niger [10] = test: Fungicidal activity against Aspergillus niger ATCC 6275 incubated for 72 hrs followed by sub-culturing on broth malt medium and measured after 72 hrs; assay type: functional; details: ATCC 6275, 72 h; summary of the method: as §3
Aspergillus fumigatus [11] = test: Antifungal activity against Aspergillus fumigatus ATCC 1022 after 72 hrs by microdilution technique; assay type: functional; details: ATCC 1022, 72 h; summary of the method: as §4
Penicillium ochrochloron [12] = test: Antifungal activity against Penicillium ochrochloron ATCC 9112 after 72 hrs by microdilution technique; assay type: functional; details: ATCC 9112, 72 h; summary of the method: as §4
Trichoderma viride [13] = test: Antifungal activity against Trichoderma viride IAM 5061 after 72 hrs by microdilution technique; assay type: functional; details: IAM 5061, 72 h; summary of the method: as §4
[14] = Fungicidal activity against Penicillium funiculosum ATCC 36839 incubated for 72 hrs followed by sub-culturing on broth malt medium and measured after 72 hrs; assay type: functional; details: Talaromyces pinophilus, ATCC 36839, 72 h; summary of the method: as §3
Aspergillus versicolor [15] = test: Fungicidal activity against Aspergillus versicolor ATCC 11730 incubated for 72 hrs followed by sub-culturing on broth malt medium and measured after 72 hrs; assay type: functional; details: ATCC 11730, 72 h; summary of the method: as §3
Bacillus cereus [16] = test: Bactericidal activity against Bacillus cereus clinical isolate incubated for 24 hrs followed by re-plating on tryptic soy broth; assay type: functional; summary of the method: as §2
Listeria monocytogenes [17] = test: Antibacterial activity against Listeria monocytogenes NCTC 7973 after 24 hrs by iodonitrotetrazolium chloride dye based microdilution method; assay type: functional; details: NCTC 7973, 24 h; summary of the method: as §1
Enterobacter cloacae [18] = test: Bactericidal activity against Enterobacter cloacae incubated for 24 hrs followed by re-plating on tryptic soy broth; assay type: functional; summary of the method: as §2
Enterobacter cloacae [19] = test: Antibacterial activity against Enterobacter cloacae clinical isolate after 24 hrs by iodonitrotetrazolium chloride dye based microdilution method; assay type: functional; summary of the method: as §1
Salmonella typhimurium [20] = test: Bactericidal activity against Salmonella typhimurium ATCC 13311 incubated for 24 hrs followed by re-plating on tryptic soy broth; assay type: functional, Salmonella enterica subsp. enterica serovar Typhimurium; details: Salmonella enterica, ATCC 13311, 24 h; summary of the method: as §2
Pseudomonas aeruginosa [21] = test: Antibacterial activity against Pseudomonas aeruginosa ATCC 27853 after 24 hrs by iodonitrotetrazolium chloride dye based microdilution method; assay type: functional; details: ATCC 27853, 24 h; summary of the method: as §1
Bacillus cereus [22] = test: Antibacterial activity against Bacillus cereus clinical isolate after 24 hrs by iodonitrotetrazolium chloride dye based microdilution assay; assay type: functional; summary of the method: as §1
Escherichia coli [23] = test: Antibacterial activity against Escherichia coli ATCC 35210 after 24 hrs by iodonitrotetrazolium chloride dye based microdilution method; assay type: functional; details: ATCC 35210, 24 h; summary of the method: as §1
Pseudomonas aeruginosa [24] = test: Bactericidal activity against Pseudomonas aeruginosa ATCC 27853 incubated for 24 hrs followed by re-plating on tryptic soy broth; assay type: functional; details: ATCC 27853, 24 h; summary of the method: as §2
Escherichia coli [25] = test: Bactericidal activity against Escherichia coli ATCC 35210 incubated for 24 hrs followed by re-plating on tryptic soy broth; assay type: functional; details: ATCC 35210, 24 h; summary of the method: as §2
Micrococcus flavus [26] = test: Antibacterial activity against Micrococcus flavus ATCC 10240 after 24 hrs by iodonitrotetrazolium chloride dye based microdilution method; assay type: functional; details: ATCC 10240, 24 h; summary of the method: as §1
Trichoderma viride [27] = test: Fungicidal activity against Trichoderma viride IAM 5061 incubated for 72 hrs followed by sub-culturing on broth malt medium and measured after 72 hrs; assay type: functional; details: IAM 5061, 72 h; summary of the method: as §3
Staphylococcus aureus [28] = test: Bactericidal activity against Staphylococcus aureus ATCC 6538 incubated for 24 hrs followed by re-plating on tryptic soy broth; assay type: functional; details: ATCC 6538, 24 h; summary of the method: as §2
Staphylococcus aureus [29] = test: Antibacterial activity against Staphylococcus aureus ATCC 6538 after 24 hrs by iodonitrotetrazolium chloride dye based microdilution method; assay type: functional; details: ATCC 6538, 24 h; summary of the method: as §1
[30] = Antifungal activity against Penicillium funiculosum ATCC 36839 after 72 hrs by microdilution technique; assay type: functional; details: Talaromyces pinophilus, ATCC 36839, 72 h; summary of the method: as §4
Listeria monocytogenes [31] = test: Bactericidal activity against Listeria monocytogenes NCTC 7973 incubated for 24 hrs followed by re-plating on tryptic soy broth; assay type: functional; details: NCTC 7973, 24 h; summary of the method: as §2
Aspergillus ochraceus [32] = test: Fungicidal activity against Aspergillus ochraceus ATCC 12066 incubated for 72 hrs followed by sub-culturing on broth malt medium and measured after 72 hrs; assay type: functional; details: ATCC 12066, 72 h; summary of the method: as §3

SMILES | MIC (Salmonella typhimurium [1]) [µM] | MBC (Micrococcus flavus [2]) [µM] | MFC (Penicillium ochrochloron [3]) [×10⁻² mM] | MIC (Penicillium cyclopium [4]) [×10⁻² mM] | MFC (Aspergillus fumigatus [5]) [×10⁻² mM] | MIC (Aspergillus ochraceus [6]) [×10⁻² mM] | MIC (Aspergillus versicolor [7]) [×10⁻² mM] | MFC (Penicillium cyclopium [8]) [×10⁻² mM] | MIC (Aspergillus niger [9]) [×10⁻² mM] | MFC (Aspergillus niger [10]) [×10⁻² mM] | MIC (Aspergillus fumigatus [11]) [×10⁻² mM] | MIC (Penicillium ochrochloron [12]) [×10⁻² mM] | MIC (Trichoderma viride [13]) [×10⁻² mM] | MFC [14] [×10⁻² mM] | MFC (Aspergillus versicolor [15]) [×10⁻² mM] | MBC (Bacillus cereus [16]) [µM] | MIC (Listeria monocytogenes [17]) [µM] | MBC (Enterobacter cloacae [18]) [µM] | MIC (Enterobacter cloacae [19]) [µM] | MBC (Salmonella typhimurium [20]) [µM] | further results
CCOc1ccc2c(c1)-c1c(ssc1=S)C(C)(C)N2C(=O)c1ccc(Cl)c([N+](=O)[O-])c1 | 30.4 (≈ 15 µg/mL) | 60.9 (≈ 30 µg/mL) | 1.62 | 24.3 | 12.2 | 1.62 | 12.2 | 48.7 | 2.23 | 6.09 | 4.46 | 1.22 | 1.22 | 6.09 | 24.3 | 60.9 (≈ 30 µg/mL) | 30.4 (≈ 15 µg/mL) | 60.9 (≈ 30 µg/mL) | 30.4 (≈ 15 µg/mL) | 60.9 (≈ 30 µg/mL) | MIC (Pseudomonas aeruginosa [21]): 30.4 µM (≈ 15 µg/mL); MIC (Bacillus cereus [22]): 30.4 µM (≈ 15 µg/mL); MIC (Escherichia coli [23]): 30.4 µM (≈ 15 µg/mL); MBC (Pseudomonas aeruginosa [24]): 60.9 µM (≈ 30 µg/mL); MBC (Escherichia coli [25]): 60.9 µM (≈ 30 µg/mL); MIC (Micrococcus flavus [26]): 30.4 µM (≈ 15 µg/mL); MFC (Trichoderma viride [27]): 1.62 ×10⁻² mM; MBC (Staphylococcus aureus [28]): 60.9 µM (≈ 30 µg/mL); MIC (Staphylococcus aureus [29]): 30.4 µM (≈ 15 µg/mL); MIC [30]: 3.04 ×10⁻² mM; MBC (Listeria monocytogenes [31]): 60.9 µM (≈ 30 µg/mL); MFC (Aspergillus ochraceus [32]): 3.04 ×10⁻² mM
COc1cc2c(c([N+](=O)[O-])c1)NC(C)(C)c1ssc(=S)c1-2 | 176 (≈ 60 µg/mL) | 176 (≈ 59.9 µg/mL) | 8.81 | 6.46 | 35.2 | 2.35 | 4.41 | 17.6 | 4.41 | 8.81 | 17.6 | 4.41 | 3.23 | 8.81 | 8.81 | 88.1 (≈ 30 µg/mL) | 176 (≈ 59.9 µg/mL) | 176 (≈ 59.9 µg/mL) | 88.1 (≈ 30 µg/mL) | 352 (≈ 120 µg/mL) | MIC (Pseudomonas aeruginosa [21]): 88.1 µM (≈ 30 µg/mL); MIC (Bacillus cereus [22]): 44.1 µM (≈ 15 µg/mL); MIC (Escherichia coli [23]): 132 µM (≈ 45 µg/mL); MBC (Pseudomonas aeruginosa [24]): 176 µM (≈ 60 µg/mL); MBC (Escherichia coli [25]): 176 µM (≈ 59.9 µg/mL); MIC (Micrococcus flavus [26]): 132 µM (≈ 44.9 µg/mL); MFC (Trichoderma viride [27]): 4.41 ×10⁻² mM; MBC (Staphylococcus aureus [28]): 176 µM (≈ 59.9 µg/mL); MIC (Staphylococcus aureus [29]): 88.1 µM (≈ 30 µg/mL); MIC [30]: 4.41 ×10⁻² mM; MBC (Listeria monocytogenes [31]): 352 µM (≈ 120 µg/mL); MFC (Aspergillus ochraceus [32]): 4.41 ×10⁻² mM
